Assay results published in ChEMBL document CHEMBL1926569, “Novel (E)-1-(4-methyl-2-(alkylamino)thiazol-5-yl)-3-arylprop-2-en-1-ones as potent antimicrobial agents” (2011).
In brackets after ≈: the same amount, converted by molar mass.

Key:
[1] = tested on: Candida albicans; assay: Antifungal activity against Candida albicans isolated from human incubated for 72 hrs followed by serial sub-cultivation for 72 hrs by serial dilution technique; type: functional
Method in brief: (§1)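 MFC: material from 72 h malt broth microdilution wells was serially sub-cultured into fresh broth plates and incubated a further 72 h at 28 °C. Fungicidal concentration is taken from growth after sub-culture. Duplicate, repeated three times.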

[2] = tested on: Aspergillus niger; assay: Antifungal activity against Aspergillus niger ATCC 6275 after 72 hrs by serial dilution technique; type: functional; details: ATCC 6275, 72 h
Method in brief: (§2)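 Modified microdilution in 96-well plates. Fungi were kept on malt agar at 4 °C. Spores were washed off in sterile 0.85% saline with 0.1% Tween 80. Compounds were dissolved at 1 mg/ml in 5% DMSO with 0.1% Tween 80 and added to malt broth with inoculum. Plates were shaken at 160 rpm for 72 h at 28 °C. Duplicate, repeated three times.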

[3] = tested on: Pseudomonas aeruginosa; assay: Antibacterial activity against Pseudomonas aeruginosa ATCC 27853 incubated for 24 hrs followed by serial sub-cultivation for 24 hrs by microdilution; type: functional; details: ATCC 27853, 24 h
Method in brief: (§3)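 MBC: after the 24 h LB broth microdilution (1.0 × 10⁴ CFU per well, 160 rpm), wells were serially sub-cultured into fresh broth plates and incubated a further 24 h. MBC is the lowest concentration with no visible growth, taken as 99.5% killing of the original inoculum. Duplicate, repeated three times.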

[4] = tested on: Penicillium ochrochloron; assay: Antifungal activity against Penicillium ochrochloron ATCC 9112 after 72 hrs by serial dilution technique; type: functional; details: ATCC 9112, 72 h; method in brief: as §2
[5] = tested on: Aspergillus niger; assay: Ratio of bifonazole to compound for Aspergillus niger ATCC 6275; type: functional
[6] = tested on: Escherichia coli; assay: Antibacterial activity against Escherichia coli ATCC 35210 after 24 hrs by microdilution method; type: functional; details: ATCC 35210, 24 h
Method in brief: (§4)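 Broth microdilution in 96-well plates. Bacterial suspensions were adjusted in sterile saline to 1.0 × 10⁵ CFU/ml, prepared daily and kept at 4 °C. Compound was added to LB broth with 1.0 × 10⁴ CFU per well and shaken at 160 rpm for 24 h at […] (so in the source). MIC is the lowest concentration with no visible growth under a binocular microscope. OD655 was also read. Duplicate, repeated three times.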

[7] = tested on: Staphylococcus aureus; assay: Antibacterial activity against Staphylococcus aureus ATCC 6538 after 24 hrs by microdilution method; type: functional; details: ATCC 6538, 24 h; method in brief: as §4
[8] = tested on: Aspergillus ochraceus; assay: Antifungal activity against Aspergillus ochraceus after 72 hrs by serial dilution technique
[9] = tested on: Trichoderma viride; assay: Ratio of bifonazole to compound for Trichoderma viride IAM 5061; type: functional
[10] = tested on: Staphylococcus aureus; assay: Antibacterial activity against Staphylococcus aureus ATCC 6538 incubated for 24 hrs followed by serial sub-cultivation for 24 hrs by microdilution method; type: functional; details: ATCC 6538, 24 h; method in brief: as §3
[11] = tested on: Penicillium ochrochloron; assay: Ratio of ketoconazole to compound for Penicillium ochrochloron ATCC 9112; type: functional
[12] = tested on: Talaromyces funiculosus; assay: Antifungal activity against Penicillium funiculosum ATCC 36839 after 72 hrs by serial dilution technique; type: functional; details: ATCC 36839, 72 h; method in brief: as §2
[13] = tested on: Candida albicans; assay: Ratio of bifonazole to compound for Candida albicans isolated from human; type: functional
[14] = tested on: Penicillium ochrochloron; assay: Ratio of bifonazole to compound for Penicillium ochrochloron ATCC 9112; type: functional
[15] = tested on: Aspergillus fumigatus; assay: Ratio of ketoconazole to compound for Aspergillus fumigatus isolated from human; type: functional
[16] = tested on: Aspergillus flavus; assay: Antifungal activity against Aspergillus flavus ATCC 9643 after 72 hrs by serial dilution technique; type: functional; details: ATCC 9643, 72 h; method in brief: as §2
[17] = tested on: Micrococcus flavus; assay: Antibacterial activity against Micrococcus flavus ATCC 10240 incubated for 24 hrs followed by serial sub-cultivation for 24 hrs by microdilution; type: functional; details: ATCC 10240, 24 h; method in brief: as §3
[18] = tested on: Aspergillus flavus; assay: Antifungal activity against Aspergillus flavus ATCC 9643 incubated for 72 hrs followed by serial sub-cultivation for 72 hrs by serial dilution technique; type: functional; details: ATCC 9643, 72 h; method in brief: as §1
[19] = tested on: Enterococcus faecalis; assay: Antibacterial activity against Enterococcus faecalis isolated from human incubated for 24 hrs followed by serial sub-cultivation for 24 hrs by microdilution; type: functional; method in brief: as §3
[20] = tested on: Listeria monocytogenes; assay: Antibacterial activity against Listeria monocytogenes NCTC 7973 incubated for 24 hrs followed by serial sub-cultivation for 24 hrs by microdilution; type: functional; details: NCTC 7973, 24 h; method in brief: as §3
[21] = tested on: Listeria monocytogenes; assay: Antibacterial activity against Listeria monocytogenes NCTC 7973 after 24 hrs by microdilution method; type: functional; details: NCTC 7973, 24 h; method in brief: as §4
[22] = tested on: Trichoderma viride; assay: Antifungal activity against Trichoderma viride IAM 5061 incubated for 72 hrs followed by serial sub-cultivation for 72 hrs by serial dilution technique; type: functional; details: IAM 5061, 72 h; method in brief: as §1
[23] = tested on: Aspergillus ochraceus; assay: Ratio of bifonazole to compound for Aspergillus ochraceus ATCC 12066; type: functional
[24] = tested on: Bacillus cereus; assay: Antibacterial activity against clinical isolate of Bacillus cereus incubated for 24 hrs followed by serial sub-cultivation for 24 hrs by microdilution; type: functional; method in brief: as §3
[25] = tested on: Aspergillus niger; assay: Antifungal activity against Aspergillus niger ATCC 6275 incubated for 72 hrs followed by serial sub-cultivation for 72 hrs by serial dilution technique; type: functional; details: ATCC 6275, 72 h; method in brief: as §1
[26] = tested on: Pseudomonas aeruginosa; assay: Antibacterial activity against Pseudomonas aeruginosa ATCC 27853 after 24 hrs by microdilution method; type: functional; details: ATCC 27853, 24 h; method in brief: as §4
[27] = tested on: Salmonella typhimurium; assay: Antibacterial activity against Salmonella Typhimurium ATCC 13311 incubated for 24 hrs followed by serial sub-cultivation for 24 hrs by microdilution; type: functional, Salmonella enterica subsp. enterica serovar Typhimurium; details: Salmonella enterica, ATCC 13311, 24 h; method in brief: as §3
[28] = tested on: Salmonella typhimurium; assay: Antibacterial activity against Salmonella Typhimurium ATCC 13311 after 24 hrs by microdilution method; type: functional, Salmonella enterica subsp. enterica serovar Typhimurium; details: Salmonella enterica, ATCC 13311, 24 h; method in brief: as §4
[29] = tested on: Penicillium ochrochloron; assay: Antifungal activity against Penicillium ochrochloron ATCC 9112 incubated for 72 hrs followed by serial sub-cultivation for 72 hrs by serial dilution technique; type: functional; details: ATCC 9112, 72 h; method in brief: as §1
[30] = tested on: Trichoderma viride; assay: Antifungal activity against Trichoderma viride IAM 5061 after 72 hrs by serial dilution technique; type: functional; details: IAM 5061, 72 h; method in brief: as §2
[31] = tested on: Candida albicans; assay: Antifungal activity against Candida albicans isolated from human after 72 hrs by serial dilution technique; type: functional; method in brief: as §2
[32] = tested on: Aspergillus ochraceus; assay: Antifungal activity against Aspergillus ochraceus ATCC 12066 after 72 hrs by serial dilution technique; type: functional; details: ATCC 12066, 72 h; method in brief: as §2
[33] = tested on: Pseudomonas aeruginosa; assay: Ratio of ampicillin MIC to compound MIC for Pseudomonas aeruginosa ATCC 27853; type: functional
[34] = tested on: Talaromyces funiculosus; assay: Ratio of bifonazole to compound for Penicillium funiculosum ATCC 36839; type: functional
[35] = tested on: Candida albicans; assay: Ratio of ketoconazole to compound for Candida albicans isolated from human; type: functional
[36] = tested on: Aspergillus fumigatus; assay: Antifungal activity against Aspergillus fumigatus isolated from human incubated for 72 hrs followed by serial sub-cultivation for 72 hrs by serial dilution technique; type: functional; method in brief: as §1
[37] = tested on: Escherichia coli; assay: Antibacterial activity against Escherichia coli ATCC 35210 incubated for 24 hrs followed by serial sub-cultivation for 24 hrs by microdilution; type: functional; details: ATCC 35210, 24 h; method in brief: as §3
[38] = tested on: Talaromyces funiculosus; assay: Antifungal activity against Penicillium funiculosum ATCC 36839 incubated for 72 hrs followed by serial sub-cultivation for 72 hrs by serial dilution technique; type: functional; details: ATCC 36839, 72 h; method in brief: as §1
[39] = tested on: Enterococcus faecalis; assay: Antibacterial activity against Enterococcus faecalis isolated from human after 24 hrs by microdilution method; type: functional; method in brief: as §4
[40] = tested on: Aspergillus ochraceus; assay: Ratio of ketoconazole to compound for Aspergillus ochraceus ATCC 12066; type: functional
[41] = tested on: Bacillus cereus; assay: Antibacterial activity against clinical isolate of Bacillus cereus after 24 hrs by microdilution method; type: functional; method in brief: as §4
[42] = tested on: Aspergillus ochraceus; assay: Antifungal activity against Aspergillus ochraceus ATCC 12066 incubated for 72 hrs followed by serial sub-cultivation for 72 hrs by serial dilution technique; type: functional; details: ATCC 12066, 72 h; method in brief: as §1
[43] = tested on: Micrococcus flavus; assay: Antibacterial activity against Micrococcus flavus ATCC 10240 after 24 hrs by microdilution method; type: functional; details: ATCC 10240, 24 h; method in brief: as §4

- MIC [2]: 65.3 µM (≈ 20 µg/mL)
- MIC [4]: 65.3 µM (≈ 20 µg/mL)
- MIC [6]: 65.3 µM (≈ 20 µg/mL)
- MIC [7]: 98 µM (≈ 30.1 µg/mL)
- MIC [8]: 49 µM (≈ 15 µg/mL)
- MIC [12]: 32.7 µM (≈ 10 µg/mL)
- MIC [16]: 65.3 µM (≈ 20 µg/mL)
- MIC [21]: 98 µM (≈ 30.1 µg/mL)
- MIC [26]: 65.3 µM (≈ 20 µg/mL)
- MIC [28]: 49 µM (≈ 15 µg/mL)
- MIC [30]: 32.7 µM (≈ 10 µg/mL)
- MIC [31]: 32.7 µM (≈ 10 µg/mL)
- MIC [32]: 65.3 µM (≈ 20 µg/mL)
- MIC [39]: 81.7 µM (≈ 25.1 µg/mL)
- MIC [41]: 81.7 µM (≈ 25.1 µg/mL)
- MIC [43]: 65.3 µM (≈ 20 µg/mL)
Compound: CCNc1nc(C)c(C(=O)/C=C/c2ccc(Cl)cc2)s1
- MFC [1]: 65.3 µM (≈ 20 µg/mL)
- MBC [3]: 98 µM (≈ 30.1 µg/mL)
- Ratio [5]: 10
- Ratio [9]: 10
- MBC [10]: 98 µM (≈ 30.1 µg/mL)
- Ratio [11]: 10
- Ratio [13]: 10
- Ratio [14]: 10
- Ratio [15]: 10
- MBC [17]: 81.7 µM (≈ 25.1 µg/mL)
- MFC [18]: 81.7 µM (≈ 25.1 µg/mL)
- MBC [19]: 81.7 µM (≈ 25.1 µg/mL)
- MBC [20]: 98 µM (≈ 30.1 µg/mL)
- MFC [22]: 65.3 µM (≈ 20 µg/mL)
- Ratio [23]: 10
- MBC [24]: 81.7 µM (≈ 25.1 µg/mL)
- MFC [25]: 81.7 µM (≈ 25.1 µg/mL)
- MBC [27]: 49 µM (≈ 15 µg/mL)
- MFC [29]: 81.7 µM (≈ 25.1 µg/mL)
- Ratio [33]: 10
- Ratio [34]: 10
- Ratio [35]: 10
- MFC [36]: 65.3 µM (≈ 20 µg/mL)
- MBC [37]: 98 µM (≈ 30.1 µg/mL)
- MFC [38]: 65.3 µM (≈ 20 µg/mL)
- Ratio [40]: 10
- MFC [42]: 81.7 µM (≈ 25.1 µg/mL)
